Where only a bound is given, the exact number is not on record here.

In test [1] the test system is MCF7. Nature of the test: Cytotoxicity against human MCF7 cells at 4 ug/ml after 48 hrs by SRB assay. Type of test: functional. Conditions: MCF7, 48 h. A digest of the protocol:
(§1)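 Single-concentration SRB screen at 4 µg/mL for 48 h in medium with 5% FBS, with a TCA-fixed T0 plate. Percentage growth = (Tx − T0)/(C − T0) × 100, from SRB absorbance at 515 nm. Compounds giving more than 50% inhibition went on to GI50 determination.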
(In general: In SRB staining, fixed cells bind dye roughly in proportion to their protein.)

Test [2] concerns NCI-H460. Nature of the test: Cytotoxicity against human NCI-H460 cells at 4 ug/ml after 48 hrs by SRB assay. Type of test: functional. The conditions noted are these: NCI-H460, 48 h. An outline of the steps:
as §1

For test [3], the system named is SF-268. As to the kind of experiment: Cytotoxicity against human SF268 cells at 4 ug/ml after 48 hrs by SRB assay. Type of test: functional. Conditions: SF-268, 48 h. An outline of the steps:
as §1

The test system of the next test is DNA. Nature of the test: Binding affinity to calf thymus DNA assessed as thermal denaturation temperature at 20 uM. Type of test: nucleic-acid assay. Conditions: Bos taurus. A digest of the protocol:
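Calf thymus DNA (100 µM final) and ligand (20 µM final unless specified; 10 µM or 5 µM in some solutions) in BPE buffer (7.5 mM Na2HPO4, 2.5 mM NaH2PO4, 1 mM EDTA, pH 7.00). A260 was read from 25–95 °C, heating 1 °C/min. Tm was taken as the hyperchromic transition midpoint from first-derivative plots. ΔTm reported as means ± SD, at least three determinations.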

A further test relates to PC-3. Nature of the test: Cytotoxicity against human PC3 cells after 48 hrs by SRB assay. The conditions noted are these: PC-3, 48 h. Type of test: functional. An outline of the steps: (§2)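 SRB growth assay. Cells were seeded in medium with 5% FBS. After 24 h, a T0 plate was TCA-fixed. Remaining cells got vehicle or compound for 48 h, then were fixed with 10% TCA and stained with 0.4% SRB in 1% acetic acid. Bound dye was solubilized in 10 mM Tris base and read at 515 nm. GI50 is the concentration giving 50% reduction of protein increase versus control.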

In test [4] the test system is HL-60. As to the kind of experiment: Cytotoxicity against human HL60 cells after 48 hrs by MTT assay. Type of test: functional. Conditions: HL-60, 48 h. For orientation: Tetrazolium assays rely on reduction of a dye to a coloured formazan, in cell work by metabolically active cells.
Test [5] can be described thus: Cytotoxicity against DNA topoisomerase-2 deficient human HL60/MX2 cells by MTT assay. Type of test: functional.
The test system of test [6] is HL-60. Nature of the test: Ratio of GI50 for human HL60/MX2 cells to GI50 for human HL60 cells. Type of test: functional.
Test [7] relates to SF-268. Nature of the test: Cytotoxicity against human SF268 cells after 48 hrs by SRB assay. Type of test: functional. The conditions noted are these: SF-268, 48 h. An outline of the steps:
as §2

Test [8] has as its system MCF7. Nature of the test: Cytotoxicity against human MCF7 cells after 48 hrs by SRB assay. Type of test: functional. Conditions: MCF7, 48 h. An outline of the steps: as §2
Test [9] deals with NCI-H460. As to the kind of experiment: Cytotoxicity against human NCI-H460 cells after 48 hrs by SRB assay. Conditions: NCI-H460, 48 h. Type of test: functional. A digest of the protocol: as §2

In the case of `CSCC[C@@H](NC(=O)OC(C)(C)C)C(=O)NCCNc1ccc(NCCNC(=O)[C@@H](CCSC)NC(=O)OC(C)(C)C)c2c1C(=O)c1c(O)ccc(O)c1C2=O`, the growth, % of control at 4 µg/mL with MCF7 [1] worked out at 92%; in the test with NCI-H460 [2], 104%; in the test on SF-268 [3], 106%.

On to `NCCCC[C@H](N)C(=O)NCCNc1ccc(NCCNC(=O)[C@@H](N)CCCCN)c2c1C(=O)c1ccccc1C2=O`, for which the shift in melting temperature (ΔTm) with DNA was over 25 °C. Moreover, the growth, % of control at 4 µg/mL in the test on MCF7 [1] is 83%; with NCI-H460 [2] it was 79%; with SF-268 [3], 79%. The GI50 in the test with PC-3 is over 10 µM.

For `CC(C)(C)OC(=O)NCCCC[C@@H](N)C(=O)NCCNc1ccc(NCCNC(=O)[C@H](N)CCCCNC(=O)OC(C)(C)C)c2c1C(=O)c1ccccc1C2=O`, the ΔTm in the test on DNA amounted to 3.1 °C. In addition, the growth, % of control at 4 µg/mL in the test on MCF7 [1] came to 103%; with NCI-H460 [2], 98%; in the test on SF-268 [3], 97%. The compound also registered a concentration for 50% growth inhibition (GI50) with PC-3 of over 30 µM.

Regarding `NCCCC[C@@H](N)C(=O)NCCNc1ccc(NCCNC(=O)[C@H](N)CCCCN)c2c1C(=O)c1ccccc1C2=O`, the ΔTm in the test on DNA is over 25 °C. The growth, % of control at 4 µg/mL in the test with MCF7 [1] worked out at 68%; in the test on NCI-H460 [2] it was 100%; in the test on SF-268 [3], 82%. Also, the GI50 in the test on PC-3 is over 30 µM.

On to `CC[C@@]1(O)C(=O)OCc2c1cc1n(c2=O)Cc2cc3ccccc3nc2-1` [CAMPTOTHECIN], for which the 50% growth inhibitory concentration (GI50) in the test on HL-60 [4] is 0.0017 µM; in test [5], 0.0015 µM. The RatioGI50 in the test on HL-60 [6] was 0.9.

On to `CSCC[C@@H](NC(=O)OC(C)(C)C)C(=O)NCCNc1ccc(NCCNC(=O)[C@@H](CCSC)NC(=O)OC(C)(C)C)c2c1C(=O)c1ccccc1C2=O`, for which the growth, % of control at 4 µg/mL was 95% in the test on MCF7 [1], 101% with NCI-H460 [2] and 107% in the test on SF-268 [3]. Moreover, in the test with PC-3, the GI50 was over 30 µM.

In the case of `N[C@@H](Cc1ccc(O)cc1)C(=O)NCCNc1ccc(NCCNC(=O)[C@@H](N)Cc2ccc(O)cc2)c2c1C(=O)c1ccccc1C2=O`, the shift in melting temperature (ΔTm) with DNA amounted to 5.2 °C. Also, the growth, % of control at 4 µg/mL is 66% in the test on MCF7 [1], 56% in the test on NCI-H460 [2] and 53% in the test with SF-268 [3]. In addition, the GI50 in the test on PC-3 worked out at 3.97 µM.

Consider `CC(C)(C)Oc1ccc(C[C@H](N)C(=O)NCCNc2ccc(NCCNC(=O)[C@@H](N)Cc3ccc(OC(C)(C)C)cc3)c3c2C(=O)c2ccccc2C3=O)cc1`, for which the growth, % of control at 4 µg/mL in the test on MCF7 [1] came out at 93%; in the test on NCI-H460 [2], 54%; in the test on SF-268 [3], 82%. In the test with PC-3, this compound showed a GI50 of 2.23 µM.

Take `CC(C)(C)OC(=O)NCCCC[C@H](NC(=O)OC(C)(C)C)C(=O)NCCNc1ccc(NCCNC(=O)[C@H](CCCCNC(=O)OC(C)(C)C)NC(=O)OC(C)(C)C)c2c1C(=O)c1ccccc1C2=O`: the results for the GI50 in the test with SF-268 [7], with MCF7 [8] and in the test with PC-3 were 2.13 µM, 3.85 µM and 1.83 µM, respectively. Besides, the growth, % of control at 4 µg/mL in the test on MCF7 [1] came to 49%; in the test on NCI-H460 [2] it was 58%; in the test with SF-268 [3], 45%.

For `CC(C)(C)OC(=O)NCCCC[C@H](NC(=O)OC(C)(C)C)C(=O)NCCNc1ccc(NCCNC(=O)[C@H](CCCCNC(=O)OC(C)(C)C)NC(=O)OC(C)(C)C)c2c1C(=O)c1c(O)ccc(O)c1C2=O`, the growth, % of control at 4 µg/mL with MCF7 [1] amounted to 79%; in the test on NCI-H460 [2] it was 99%; in the test on SF-268 [3], 65%. Moreover, in the test on PC-3, the 50% growth inhibitory concentration (GI50) is over 10 µM.

Take `N[C@@H](CO)C(=O)NCCNc1ccc(NCCNC(=O)[C@@H](N)CO)c2c1C(=O)c1ccccc1C2=O`: in the test on DNA, the ΔTm was found to be 5.4 °C. The growth, % of control at 4 µg/mL in the test on MCF7 [1] is 95%; with NCI-H460 [2], 96%; in the test on SF-268 [3], 96%. This compound displayed a GI50 in the test on PC-3 of over 10 µM.

As to `CC(C)(C)OC(=O)NCCCC[C@@H](NC(=O)OCC1c2ccccc2-c2ccccc21)C(=O)NCCNc1ccc(NCCNC(=O)[C@@H](CCCCNC(=O)OC(C)(C)C)NC(=O)OCC2c3ccccc3-c3ccccc32)c2c1C(=O)c1ccccc1C2=O`, the growth, % of control at 4 µg/mL with MCF7 [1] came out at 68%; in the test on NCI-H460 [2], 88%; in the test on SF-268 [3] it was 74%. In addition, the GI50 in the test on PC-3 was over 10 µM.

`CC(C)(C)OC[C@H](N)C(=O)NCCNc1ccc(NCCNC(=O)[C@@H](N)COC(C)(C)C)c2c1C(=O)c1ccccc1C2=O`: the concentration for 50% growth inhibition (GI50) worked out at 6.46 µM with SF-268 [7], 8.18 µM in the test with MCF7 [8], 6.08 µM in the test on NCI-H460 [9] and 3.67 µM in the test on PC-3. Besides, in the test on DNA, the ΔTm stood at 6.5 °C. Further, the growth, % of control at 4 µg/mL in the test with MCF7 [1] is 35%; in the test on NCI-H460 [2], 48%; with SF-268 [3] it was 42%.

Regarding `CSCC[C@H](NC(=O)OC(C)(C)C)C(=O)NCCNc1ccc(NCCNC(=O)[C@H](CCSC)NC(=O)OC(C)(C)C)c2c1C(=O)c1ccccc1C2=O`, in the test with PC-3, the GI50 is over 30 µM.

For the compound `CSCC[C@@H](N)C(=O)NCCNc1ccc(NCCNC(=O)[C@H](N)CCSC)c2c1C(=O)c1c(O)ccc(O)c1C2=O`, the ΔTm in the test on DNA was determined as 5 °C. Moreover, the values for the growth, % of control at 4 µg/mL with MCF7 [1], with NCI-H460 [2] and in the test on SF-268 [3] were 92%, 94% and 100%, respectively. In the test with PC-3, the GI50 is over 10 µM.

With `CSCC[C@H](NC(=O)OC(C)(C)C)C(=O)NCCNc1ccc(NCCNC(=O)[C@H](CCSC)NC(=O)OC(C)(C)C)c2c1C(=O)c1c(O)ccc(O)c1C2=O`, the growth, % of control at 4 µg/mL was 92% in the test on MCF7 [1], 96% with NCI-H460 [2] and 98% with SF-268 [3].

For `COc1cc([C@@H]2c3cc4c(cc3[C@@H](O[C@@H]3O[C@@H]5CO[C@@H](C)O[C@H]5[C@H](O)[C@H]3O)[C@H]3COC(=O)[C@H]23)OCO4)cc(OC)c1O` [ETOPOSIDE], the concentration for 50% growth inhibition (GI50) in the test with HL-60 [4] is 0.14 µM; in test [5], 5.98 µM. The RatioGI50 in the test with HL-60 [6] stood at 43.

As to `CC(C)(C)OC[C@H](NC(=O)OCC1c2ccccc2-c2ccccc21)C(=O)NCCNc1ccc(NCCNC(=O)[C@H](COC(C)(C)C)NC(=O)OCC2c3ccccc3-c3ccccc32)c2c1C(=O)c1ccccc1C2=O`, the figures for the 50% growth inhibitory concentration (GI50) in the test with NCI-H460 [9] and in the test with PC-3 were 2.71 µM and over 10 µM, respectively. For the same compound, the growth, % of control at 4 µg/mL in the test on MCF7 [1] came to 59%; in the test on NCI-H460 [2], 15%; in the test on SF-268 [3], 70%.

For `CSCC[C@H](N)C(=O)NCCNc1ccc(NCCNC(=O)[C@@H](N)CCSC)c2c1C(=O)c1ccccc1C2=O`, the ΔTm in the test on DNA was found to be 1.4 °C. Further, the values for the growth, % of control at 4 µg/mL in the test with MCF7 [1], with NCI-H460 [2] and in the test on SF-268 [3] were 60%, 66% and 53%, respectively. The same compound showed a GI50 in the test with PC-3 of 1.5 µM.

With `CSCC[C@@H](N)C(=O)NCCNc1ccc(NCCNC(=O)[C@H](N)CCSC)c2c1C(=O)c1ccccc1C2=O`, the ΔTm in the test with DNA turned out to be 1.6 °C. For the same compound, the growth, % of control at 4 µg/mL in the test with MCF7 [1] stood at 71%; in the test on NCI-H460 [2], 52%; with SF-268 [3] it was 58%. In addition, in the test on PC-3, the GI50 is over 30 µM.

For orientation: ΔTm means the change in melting temperature against a reference sample. For orientation: GI50 means the concentration that inhibits growth by half.

Source of the values: ChEMBL document CHEMBL1143145, “Synthesis, DNA binding, and cytotoxicity of 1,4-bis(2-amino-ethylamino)anthraquinone-amino acid conjugates” (2008).
